Results taken from ChEMBL document CHEMBL4673340 (J Med Chem, 2020).
Active and inactive are the calls of the source. The calls are words filed in the database; no cut-off is given here.

Key:
[1] = target: Organic anion transporter 3 (Homo sapiens, UniProt Q8TCC7); test: Inhibition of OAT3 (unknown origin)
[2] = Half life in Beagle dog at 1 mg/kg, iv by LC-MS/MS analysis; assay type: ADME, organism-based, Canis lupus familiaris; details: in vivo
How it was run: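 Three Beagle dogs; iv dose 1 mg/kg in 25% DMA in water; oral dose 2 mg/kg in 0.5% CMC-Na. Plasma drug concentrations are measured by LC–MS/MS. Values are the mean of three dogs.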

[3] = Toxicity in BALB/c nude mouse xenografted with human NCI-H209 cells assessed as induction of body weight loss at […], po BID for 28 days and co-treated with 50 mg/kg, po QD TMZ for 5 consecutive days at start of study and again 14 days later relative to TMZ alone; assay type: organism-based; details: in vivo, dose 0.75 mg/kg, time 28 day
[4] = AUC (0 to infinity) in ICR mouse at 1 mg/kg, iv by LC-MS/MS analysis; assay type: ADME, organism-based; set-up: route intravenous, time infinity, dose 1 mg/kg; details: in vivo
How it was run: (§1)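 Male/female unspecified ICR mice, n=3 per route. Intravenous 1 mg/kg in 5% DMA in water; oral 10 mg/kg in 0.5% MC. Plasma is processed by protein precipitation and analysed by LC–MS/MS using an acetonitrile/0.1% formic acid gradient. Values are means of the three animals.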

NCI-H209 = test: Potentiation of TMZ-induced antitumor activity against human NCI-H209 cells xenografted in BALB/c nude mouse assessed as tumor relapse rate at […], po BID for 28 days and co-treated with 50 mg/kg, po QD TMZ for 5 consecutive days at start of study and again 14 days later and measured after 68 days; assay type: functional, organism-based; details: time 28.0 day
Cytochrome P450 2C8 = Cytochrome P450 2C8 (Homo sapiens, UniProt P10632); test: Inhibition of CYP2C8 (unknown origin); assay type: ADME
Chain of Cytochrome P450 2C8 (P10632 whole entry): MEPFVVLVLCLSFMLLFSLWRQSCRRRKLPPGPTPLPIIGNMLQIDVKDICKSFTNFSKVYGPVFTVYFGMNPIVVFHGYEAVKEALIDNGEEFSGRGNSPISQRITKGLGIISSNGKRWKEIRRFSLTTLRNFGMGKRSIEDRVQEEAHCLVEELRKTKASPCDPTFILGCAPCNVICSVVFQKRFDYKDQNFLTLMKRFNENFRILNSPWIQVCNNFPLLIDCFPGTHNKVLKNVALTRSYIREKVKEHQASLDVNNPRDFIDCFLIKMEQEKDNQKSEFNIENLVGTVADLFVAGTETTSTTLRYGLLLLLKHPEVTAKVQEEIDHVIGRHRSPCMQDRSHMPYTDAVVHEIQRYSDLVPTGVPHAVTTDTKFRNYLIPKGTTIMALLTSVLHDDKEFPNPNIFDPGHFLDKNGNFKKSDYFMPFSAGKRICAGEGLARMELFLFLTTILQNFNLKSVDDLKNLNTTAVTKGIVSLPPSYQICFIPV

Cytochrome P450 2C9 = Cytochrome P450 2C9 (Homo sapiens, UniProt P11712); test: Inhibition of CYP2C9 (unknown origin); assay type: ADME
Chain of Cytochrome P450 2C9 (P11712 whole entry): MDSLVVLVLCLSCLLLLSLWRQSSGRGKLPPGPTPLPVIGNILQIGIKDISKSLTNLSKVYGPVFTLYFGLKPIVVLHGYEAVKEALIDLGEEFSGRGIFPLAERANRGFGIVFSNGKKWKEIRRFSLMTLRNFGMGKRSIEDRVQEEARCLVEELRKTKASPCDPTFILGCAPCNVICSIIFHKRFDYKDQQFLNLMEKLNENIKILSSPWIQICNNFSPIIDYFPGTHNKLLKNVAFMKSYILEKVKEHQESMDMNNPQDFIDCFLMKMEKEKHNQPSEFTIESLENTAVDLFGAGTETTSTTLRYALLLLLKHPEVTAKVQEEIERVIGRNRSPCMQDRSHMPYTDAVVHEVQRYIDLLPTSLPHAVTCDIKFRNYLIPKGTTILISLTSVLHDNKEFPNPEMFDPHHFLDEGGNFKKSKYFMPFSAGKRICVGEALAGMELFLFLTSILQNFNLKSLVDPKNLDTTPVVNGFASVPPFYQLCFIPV

[5] = Toxicity in BALB/c nude mouse xenografted with human MDA-MB-436 cells assessed as induction of body weight loss at 1.6 to […], po BID for 28 days followed by treatment was interruption and monitored for additional 2 months; assay type: organism-based; details: in vivo, dose 1.6-3.1 mg/kg, time 28 day
MDA-MB-436 = test: Antiproliferation activity against human MDA-MB-436 cells expressing BRCA1 mutant incubated for 7 days by CellTiter-Glo luminescent cell viability assay; assay type: functional, cell-based; details: MDA-MB-436, 168 h
How it was run: (§2)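 Seeding density is set per line for log growth over 7 days. Cells attach 16 h, then are treated in duplicate with a 10-point dilution series for 7 days. CellTiter-Glo luminescence (ATP) is read, and viability is expressed relative to mock-treated control. EC50 is the mean of three independent experiments run in triplicate.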

Cytochrome P450 2D6 = Cytochrome P450 2D6 (Homo sapiens, UniProt P10635); test: Inhibition of CYP2D6 (unknown origin); assay type: ADME
Chain of Cytochrome P450 2D6 (P10635 whole entry): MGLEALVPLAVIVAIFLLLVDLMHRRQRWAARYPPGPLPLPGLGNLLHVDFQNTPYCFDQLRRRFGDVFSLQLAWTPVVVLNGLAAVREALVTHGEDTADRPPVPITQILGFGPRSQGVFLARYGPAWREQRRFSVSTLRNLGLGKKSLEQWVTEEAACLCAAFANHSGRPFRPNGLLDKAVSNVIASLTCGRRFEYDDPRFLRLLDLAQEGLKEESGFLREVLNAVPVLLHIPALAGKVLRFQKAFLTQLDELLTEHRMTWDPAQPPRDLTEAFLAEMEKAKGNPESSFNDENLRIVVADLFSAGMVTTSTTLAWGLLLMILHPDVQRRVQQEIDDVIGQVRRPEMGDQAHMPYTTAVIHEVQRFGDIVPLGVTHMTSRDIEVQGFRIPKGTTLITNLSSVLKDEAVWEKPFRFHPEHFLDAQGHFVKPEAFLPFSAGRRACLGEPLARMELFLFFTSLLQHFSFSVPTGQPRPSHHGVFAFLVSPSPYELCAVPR

[6] = Clearance in Sprague-Dawley rat at 2 mg/kg, iv by LC-MS/MS analysis; assay type: ADME, organism-based; details: in vivo
How it was run: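 Sprague-Dawley rats (n=3) get 2 mg/kg iv formulated in 38% DMA in water. Plasma is protein-precipitated and quantified by LC–MS/MS (C18, acetonitrile/0.1% formic acid gradient). Parameters are means of the three rats.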

[7] = Antiproliferation activity against human UWB1289 cells expressing BRCA1 mutant incubated for 7 days by CellTiter-Glo luminescent cell viability assay; assay type: functional, cell-based; details: UWB1289, 168 h; how it was run: as §2
[8] = Volume of distribution at steady state in ICR mouse at 1 mg/kg, iv by LC-MS/MS analysis; assay type: ADME, organism-based; details: in vivo, read-out: Vdss
How it was run: (§3)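 Three ICR mice per arm. iv dose 1 mg/kg in 5% DMA in water; oral dose 10 mg/kg in 0.5% MC. Plasma was processed by protein precipitation, diluted with water and quantified by LC-MS/MS (C18 column, acetonitrile/0.1% formic acid gradient). Values are means of three animals.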

[9] = AUC (0 to infinity) in ICR mouse at 10 mg/kg, po by LC-MS/MS analysis; assay type: ADME, organism-based; set-up: time infinity, route oral, dose 10 mg/kg; details: in vivo; how it was run: as §1
[10] = Drug level in C57BL/6 mouse brain at 10 mg/kg, po after 4 hrs; assay type: ADME, organism-based; details: read-out: Drug uptake
How it was run: (§4)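 C57BL/6 mice (n=3) dosed orally at 10 mg/kg in 0.5% MC. Plasma and brain are sampled at 1, 2 and 4 h. Brain is homogenized in 3 volumes of saline, then acetonitrile protein precipitation; plasma is likewise precipitated. Both are analysed by LC–MS/MS and reported as means.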

[11] = Unbound fraction in mouse plasma; assay type: ADME, cell-free
[12] = Tmax in ICR mouse at 10 mg/kg, po by LC-MS/MS analysis; assay type: ADME, organism-based; details: in vivo; how it was run: as §3
[13] = Ratio of drug level in brain to plasma of C57BL/6 mouse brain at 10 mg/kg, po after 1 hrs; assay type: ADME, organism-based
How it was run: (§5)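 C57BL/6 mice were given 10 mg/kg po in 0.5% MC and sampled at 1, 2 and 4 h. Brain was homogenized in 3 volumes of saline, and brain and plasma were protein-precipitated with acetonitrile, then measured by LC-MS/MS. Brain (ng/g) was expressed as a percentage of plasma (ng/mL). Values are means of three mice.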

[14] = target: Poly [ADP-ribose] polymerase 2 (Homo sapiens, UniProt Q9UGN5); test: Inhibition of PARP-2 (unknown origin) pre-incubated for 30 mins before addition of activated DNA and NAD by chemiluminescent assay
Chain of Poly [ADP-ribose] polymerase 2 (Q9UGN5 whole entry): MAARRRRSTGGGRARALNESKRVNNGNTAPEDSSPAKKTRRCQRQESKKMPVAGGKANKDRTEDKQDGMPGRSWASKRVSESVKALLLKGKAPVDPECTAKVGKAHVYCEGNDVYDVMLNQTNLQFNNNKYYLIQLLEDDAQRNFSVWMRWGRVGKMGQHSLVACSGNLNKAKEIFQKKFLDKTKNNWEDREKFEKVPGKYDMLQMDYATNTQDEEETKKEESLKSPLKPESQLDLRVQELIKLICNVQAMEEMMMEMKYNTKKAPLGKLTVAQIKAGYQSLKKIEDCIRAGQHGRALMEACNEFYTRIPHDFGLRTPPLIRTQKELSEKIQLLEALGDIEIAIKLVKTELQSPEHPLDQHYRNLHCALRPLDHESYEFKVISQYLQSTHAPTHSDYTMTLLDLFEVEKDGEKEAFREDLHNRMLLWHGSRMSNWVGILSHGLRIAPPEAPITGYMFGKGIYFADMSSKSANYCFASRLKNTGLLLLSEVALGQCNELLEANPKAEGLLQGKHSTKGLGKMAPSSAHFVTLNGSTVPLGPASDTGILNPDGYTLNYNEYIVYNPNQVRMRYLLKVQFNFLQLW

[15] = Oral bioavailability in ICR mouse at 10 mg/kg by LC-MS/MS analysis; assay type: ADME, organism-based; details: in vivo; how it was run: as §3
[16] = Drug level in C57BL/6 mouse brain at 10 mg/kg, po after 1 hrs; assay type: ADME, organism-based; details: read-out: Drug uptake; how it was run: as §4
hERG (KCNH2) = hERG (KCNH2) (Homo sapiens, UniProt Q12809); test: Inhibition of human ERG activity at 20 uM by functional cellular assay
Chain of hERG (KCNH2) (Q12809 whole entry): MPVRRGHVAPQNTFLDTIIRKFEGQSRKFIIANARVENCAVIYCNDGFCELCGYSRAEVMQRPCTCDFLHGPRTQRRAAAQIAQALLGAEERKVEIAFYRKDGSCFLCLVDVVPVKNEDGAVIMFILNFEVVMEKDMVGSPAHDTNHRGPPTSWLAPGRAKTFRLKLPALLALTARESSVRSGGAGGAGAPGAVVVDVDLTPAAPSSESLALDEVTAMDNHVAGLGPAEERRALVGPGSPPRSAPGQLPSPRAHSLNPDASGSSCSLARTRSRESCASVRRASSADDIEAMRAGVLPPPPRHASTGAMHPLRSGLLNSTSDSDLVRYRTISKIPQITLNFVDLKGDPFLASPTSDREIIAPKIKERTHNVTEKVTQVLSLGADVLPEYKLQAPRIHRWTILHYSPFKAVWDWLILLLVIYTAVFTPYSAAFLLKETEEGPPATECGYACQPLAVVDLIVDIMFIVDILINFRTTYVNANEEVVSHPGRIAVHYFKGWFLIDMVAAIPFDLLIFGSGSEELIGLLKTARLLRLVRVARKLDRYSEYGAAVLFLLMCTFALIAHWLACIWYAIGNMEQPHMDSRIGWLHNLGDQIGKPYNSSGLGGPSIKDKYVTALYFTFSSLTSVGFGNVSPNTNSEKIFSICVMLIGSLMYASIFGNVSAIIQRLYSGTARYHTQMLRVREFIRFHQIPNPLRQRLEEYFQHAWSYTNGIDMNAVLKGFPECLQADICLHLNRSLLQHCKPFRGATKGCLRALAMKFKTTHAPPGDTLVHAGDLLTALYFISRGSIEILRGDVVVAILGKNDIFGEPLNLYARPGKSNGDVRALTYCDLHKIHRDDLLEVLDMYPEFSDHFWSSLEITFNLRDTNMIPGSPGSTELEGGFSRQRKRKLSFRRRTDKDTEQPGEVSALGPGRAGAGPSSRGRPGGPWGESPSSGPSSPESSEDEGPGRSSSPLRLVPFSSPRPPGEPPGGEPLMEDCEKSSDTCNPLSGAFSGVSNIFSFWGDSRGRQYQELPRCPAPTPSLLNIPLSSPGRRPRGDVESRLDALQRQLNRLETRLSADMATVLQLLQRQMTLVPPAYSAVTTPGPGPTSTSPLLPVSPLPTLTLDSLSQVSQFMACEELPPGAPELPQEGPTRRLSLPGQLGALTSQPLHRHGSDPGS

[17] = Oral bioavailability in Beagle dog at 2 mg/kg by LC-MS/MS analysis; assay type: ADME, organism-based, Canis lupus familiaris; details: in vivo
How it was run: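 Beagle dogs, three per group. iv 1 mg/kg in 25% DMA in water; oral 2 mg/kg. Values are means of three dogs.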

[18] = Ratio of drug level in brain to plasma of C57BL/6 mouse brain at 10 mg/kg, po after 2 hrs; assay type: ADME, organism-based; how it was run: as §5
[19] = Oral bioavailability in Sprague-Dawley rat at 5 mg/kg by LC-MS/MS analysis; assay type: ADME, organism-based; details: in vivo
How it was run: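 Pharmacokinetics in Sprague-Dawley rats, three per group. iv 2 mg/kg in 38% DMA in water; po 5 mg/kg. Plasma was protein-precipitated, diluted with water and analysed by LC-MS/MS using an acetonitrile/0.1% formic acid gradient. Values are means of three rats.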

[20] = target: Protein mono-ADP-ribosyltransferase PARP6 (Homo sapiens, UniProt Q2NL67); test: Inhibition of PARP-6 (unknown origin) pre-incubated for 30 mins before addition of activated DNA and NAD by chemiluminescent assay
Chain of Protein mono-ADP-ribosyltransferase PARP6 (Q2NL67 whole entry, canonical isoform): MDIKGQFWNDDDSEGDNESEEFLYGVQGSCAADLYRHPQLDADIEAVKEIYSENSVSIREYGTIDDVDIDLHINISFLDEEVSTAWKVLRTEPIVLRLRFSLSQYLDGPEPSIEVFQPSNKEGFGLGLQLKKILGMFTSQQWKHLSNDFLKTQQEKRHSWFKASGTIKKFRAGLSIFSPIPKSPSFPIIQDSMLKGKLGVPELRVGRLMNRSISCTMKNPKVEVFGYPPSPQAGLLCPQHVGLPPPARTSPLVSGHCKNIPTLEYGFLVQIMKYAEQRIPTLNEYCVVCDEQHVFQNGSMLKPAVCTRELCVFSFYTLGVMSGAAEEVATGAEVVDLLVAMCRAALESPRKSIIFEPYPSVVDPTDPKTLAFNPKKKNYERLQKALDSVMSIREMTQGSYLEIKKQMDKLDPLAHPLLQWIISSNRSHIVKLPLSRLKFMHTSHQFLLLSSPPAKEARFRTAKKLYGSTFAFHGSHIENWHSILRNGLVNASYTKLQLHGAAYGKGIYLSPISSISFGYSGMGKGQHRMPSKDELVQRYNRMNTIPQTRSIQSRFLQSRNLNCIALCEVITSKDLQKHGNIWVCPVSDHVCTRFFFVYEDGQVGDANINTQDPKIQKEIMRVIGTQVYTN
How it was run: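 Chemiluminescent kit assay. Histone-coated wells were incubated for 30 min with the PARP isoform and increasing inhibitor concentrations. A substrate mix of NAD plus biotinylated NAD with activated DNA was then added. The biotinylated PARylation product was read with streptavidin-HRP and HRP substrate. IC50 was taken from residual enzyme activity across the concentration series.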

Chain of Organic anion transporter 3 (Q8TCC7 whole entry): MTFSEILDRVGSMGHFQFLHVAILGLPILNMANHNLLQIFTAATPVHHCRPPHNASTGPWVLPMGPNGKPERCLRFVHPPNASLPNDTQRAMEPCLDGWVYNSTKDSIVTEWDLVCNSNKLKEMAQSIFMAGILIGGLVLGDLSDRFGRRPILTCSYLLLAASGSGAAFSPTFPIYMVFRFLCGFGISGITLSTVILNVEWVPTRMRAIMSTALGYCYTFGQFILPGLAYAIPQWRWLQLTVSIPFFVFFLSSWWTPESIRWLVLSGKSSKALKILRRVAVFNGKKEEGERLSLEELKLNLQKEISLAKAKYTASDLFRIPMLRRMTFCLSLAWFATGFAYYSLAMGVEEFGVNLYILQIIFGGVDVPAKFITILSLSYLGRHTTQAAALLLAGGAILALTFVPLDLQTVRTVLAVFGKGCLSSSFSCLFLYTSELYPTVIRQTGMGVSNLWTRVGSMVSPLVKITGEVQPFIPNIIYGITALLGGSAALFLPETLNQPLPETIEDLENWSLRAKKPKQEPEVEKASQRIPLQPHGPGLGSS

SMILES: C[C@]12CCCN1CC1=NNC(=O)c3cc(F)cc4[nH]c2c1c34 [PAMIPARIB]
- IC50 [1]: 23.9 µM
- half-life [2]: 2.07 h
- Activity [3]: Non-Toxic
- AUC [4]: 1757 ng·h/mL
- Activity (NCI-H209): Active
- IC50 (Cytochrome P450 2C8): > 10 µM
- IC50 (Cytochrome P450 2C9): > 10 µM
- Activity [5]: Non-Toxic
- EC50 (MDA-MB-436): 0.0106 µM
- IC50 (Cytochrome P450 2D6): > 10 µM
- clearance [6]: 22.7 mL/min/kg
- EC50 [7]: 0.0538 µM
- Vd [8]: 5.65 L/kg
- AUC [9]: 5521 ng·h/mL
- concentration at 4 h [10]: 135 ng/g
- fraction unbound [11]: 0.15
- Tmax [12]: 0.583 h
- BPR [13]: 17.4%
- IC50 [14]: 0.0009 µM
- F [15]: 98.7%
- concentration at 1 h [16]: 613 ng/g
- inhibition at 20 µM (hERG (KCNH2)): 51%
- bioavailability [17]: 72.6%
- BPR [18]: 18.9%
- bioavailability [19]: 93.7%
- IC50 [20]: > 100 µM
